Reference: ChEMBL document CHEMBL1140918, “Candidate selection and preclinical evaluation of N-tert-butyl isoquine (GSK369796), an affordable and effective 4-aminoquinoline antimalarial for the 21st century” (J Med Chem, 2009)
The source made the active and inactive calls. No cut-off for these calls is given here.

Legend:
Cytochrome P450 1A2 = biological target: T1, Cytochrome P450 1A2 (Homo sapiens, UniProt P05177); assay: Inhibition of human recombinant CYP1A2; format: ADME
T1 sequence (P05177 whole entry): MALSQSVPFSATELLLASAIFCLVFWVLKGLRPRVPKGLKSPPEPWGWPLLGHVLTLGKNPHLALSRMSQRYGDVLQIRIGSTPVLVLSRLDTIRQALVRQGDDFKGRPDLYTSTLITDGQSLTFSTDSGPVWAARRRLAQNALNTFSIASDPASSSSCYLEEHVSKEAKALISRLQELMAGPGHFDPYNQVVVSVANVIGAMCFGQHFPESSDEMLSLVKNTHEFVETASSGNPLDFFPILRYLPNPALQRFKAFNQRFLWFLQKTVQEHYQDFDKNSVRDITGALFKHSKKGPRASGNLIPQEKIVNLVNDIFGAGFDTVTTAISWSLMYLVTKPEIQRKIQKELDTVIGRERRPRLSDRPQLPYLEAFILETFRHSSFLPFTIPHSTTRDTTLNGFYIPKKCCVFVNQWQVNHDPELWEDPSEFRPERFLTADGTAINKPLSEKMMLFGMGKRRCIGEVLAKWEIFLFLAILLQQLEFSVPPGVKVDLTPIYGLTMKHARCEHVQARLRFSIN
Method in brief: (§1)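 Concentration-dependent inhibition of major human cytochrome P450 isozymes (recombinant enzymes) was tested using fluorescent probe substrates. Mean IC50 values were reported.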

[1] = Clearance in iv and orally dosed dog blood; format: ADME, organism-based, Canis lupus familiaris; conditions: whole blood
Method in brief: (§2)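 Single intravenous and oral doses were given to the mouse, rat, dog and/or monkey. Drug was measured in blood to derive blood clearance, elimination half-life and % oral bioavailability.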

Cytochrome P450 3A4 [2] = biological target: T2, Cytochrome P450 3A4 (Homo sapiens, UniProt P08684); assay: Inhibition of human recombinant CYP3A4 using phenyl-piperazinyl-methyl-benzyl-resofurin as substrate; format: ADME; method in brief: as §1
T2 sequence (P08684 whole entry): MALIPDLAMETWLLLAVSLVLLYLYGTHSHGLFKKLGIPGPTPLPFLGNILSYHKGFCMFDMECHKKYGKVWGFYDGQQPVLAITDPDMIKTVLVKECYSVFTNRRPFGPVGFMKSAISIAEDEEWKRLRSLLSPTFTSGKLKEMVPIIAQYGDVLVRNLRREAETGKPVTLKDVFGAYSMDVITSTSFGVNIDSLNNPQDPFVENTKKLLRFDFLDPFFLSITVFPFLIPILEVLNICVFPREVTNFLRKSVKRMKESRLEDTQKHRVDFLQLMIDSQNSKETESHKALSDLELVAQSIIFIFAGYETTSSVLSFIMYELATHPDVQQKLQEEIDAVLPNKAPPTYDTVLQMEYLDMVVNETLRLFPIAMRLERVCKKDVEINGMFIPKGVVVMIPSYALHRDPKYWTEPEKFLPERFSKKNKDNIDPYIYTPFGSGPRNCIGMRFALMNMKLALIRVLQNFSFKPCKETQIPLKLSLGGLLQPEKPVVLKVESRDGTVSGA

Plasmodium berghei = assay: Antimalarial activity as reduced parasitaemia against Plasmodium berghei ANKA infected CD1 mice (Mus musculus) after 4 days; format: functional; conditions: 96 h
Method in brief: (§3)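 Standard Peters 4-day test in female age-matched CD1 mice, randomised into groups of 5. Mice were infected iv on day 0 with 6.4 × 10^6 or 10.0 × 10^6 parasites (P. berghei or P. yoelii) from infected donors. Peripheral-blood parasitaemia was read by flow cytometry at day 4 and compared with vehicle-treated groups. Doses ranged up to 40 mg/kg.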

Plasmodium falciparum [3] = assay: Antimalarial activity against chloroquine-sensitive Plasmodium falciparum HB3 in human erythrocytes after 48 hrs by [3H]hypoxanthine uptake; format: functional, organism-based
Method in brief: (§4)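 P. falciparum grown in human erythrocytes in RPMI 1640 with 25 mM HEPES, 32 mM NaHCO3 and 10% human serum, gassed 3% O2/4% CO2/93% N2. Assay at 2% parasitemia, 0.5% hematocrit, drug stocks in DMSO diluted in medium, in triplicate. After 24 h at 37 °C, [3H]-hypoxanthine added and incubation continued 24 h. Scintillation counting; IC50 by probit interpolation of log dose-response, three independent experiments.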

Cytochrome P450 2C8 = biological target: T3, Cytochrome P450 2C8 (Homo sapiens, UniProt P10632); assay: Inhibition of human recombinant CYP2C8; format: ADME; method in brief: as §1
T3 sequence (P10632 whole entry): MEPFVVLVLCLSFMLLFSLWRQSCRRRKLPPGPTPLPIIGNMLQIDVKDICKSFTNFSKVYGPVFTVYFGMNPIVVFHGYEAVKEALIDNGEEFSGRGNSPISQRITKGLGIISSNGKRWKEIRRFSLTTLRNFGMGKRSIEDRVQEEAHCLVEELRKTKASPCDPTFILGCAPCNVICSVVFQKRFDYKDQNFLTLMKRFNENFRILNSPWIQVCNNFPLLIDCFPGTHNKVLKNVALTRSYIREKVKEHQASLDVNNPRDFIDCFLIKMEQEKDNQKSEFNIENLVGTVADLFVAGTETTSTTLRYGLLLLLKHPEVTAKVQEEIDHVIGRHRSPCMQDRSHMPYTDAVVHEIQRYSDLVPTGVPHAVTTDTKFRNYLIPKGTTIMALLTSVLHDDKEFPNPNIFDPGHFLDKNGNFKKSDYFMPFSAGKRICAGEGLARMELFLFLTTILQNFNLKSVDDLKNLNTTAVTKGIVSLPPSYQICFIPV

Cytochrome P450 2C9 = Cytochrome P450 2C9 (Homo sapiens, UniProt P11712); assay: Inhibition of human recombinant CYP2C9; format: ADME; method in brief: as §1
Cytochrome P450 2C9, sequence (P11712 whole entry): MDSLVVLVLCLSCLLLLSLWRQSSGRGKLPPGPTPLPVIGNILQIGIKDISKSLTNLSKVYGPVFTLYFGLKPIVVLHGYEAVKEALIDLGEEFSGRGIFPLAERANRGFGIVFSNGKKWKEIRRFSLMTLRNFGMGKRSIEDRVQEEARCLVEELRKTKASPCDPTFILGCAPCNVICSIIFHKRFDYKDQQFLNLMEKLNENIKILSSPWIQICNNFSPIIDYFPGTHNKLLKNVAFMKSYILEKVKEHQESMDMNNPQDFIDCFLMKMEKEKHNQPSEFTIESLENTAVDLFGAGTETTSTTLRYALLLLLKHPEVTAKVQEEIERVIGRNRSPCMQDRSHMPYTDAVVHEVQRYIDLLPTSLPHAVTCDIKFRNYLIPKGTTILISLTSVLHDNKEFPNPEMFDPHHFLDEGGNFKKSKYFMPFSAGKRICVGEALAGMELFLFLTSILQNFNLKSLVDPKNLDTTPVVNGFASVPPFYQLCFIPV

Cytochrome P450 3A4 [4] = biological target: T2, Cytochrome P450 3A4; assay: Inhibition of human recombinant CYP3A4 using […] as substrate; format: ADME; conditions: read-out: IC50
Cytochrome P450 2C19 = Cytochrome P450 2C19 (Homo sapiens, UniProt P33261); assay: Inhibition of human recombinant CYP2C19; format: ADME; method in brief: as §1
Cytochrome P450 2C19, sequence (P33261 whole entry): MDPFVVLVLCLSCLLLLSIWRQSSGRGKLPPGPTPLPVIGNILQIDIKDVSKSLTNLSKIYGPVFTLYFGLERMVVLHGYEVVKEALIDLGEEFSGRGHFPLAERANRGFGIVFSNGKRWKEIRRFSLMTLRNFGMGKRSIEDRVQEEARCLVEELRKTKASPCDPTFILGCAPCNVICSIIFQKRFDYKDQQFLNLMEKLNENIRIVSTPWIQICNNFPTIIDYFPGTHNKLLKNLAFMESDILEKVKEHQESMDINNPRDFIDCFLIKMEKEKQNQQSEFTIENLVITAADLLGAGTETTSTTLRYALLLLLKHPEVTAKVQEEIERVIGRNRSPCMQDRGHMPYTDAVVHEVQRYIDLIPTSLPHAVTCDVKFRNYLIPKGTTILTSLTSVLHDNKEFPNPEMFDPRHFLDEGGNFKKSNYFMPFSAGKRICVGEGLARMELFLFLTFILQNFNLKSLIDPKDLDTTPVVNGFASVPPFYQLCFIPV

[5] = Clearance in iv and orally dosed monkey blood; format: ADME, organism-based, Macaca mulatta; conditions: rhesus monkey, whole blood; method in brief: as §2
Plasmodium falciparum [6] = assay: Antimalarial activity against chloroquine-sensitive Plasmodium falciparum 3D7 in human erythrocytes after 48 hrs by [3H]hypoxanthine uptake; format: functional, organism-based; method in brief: as §4
Cytochrome P450 2D6 = Cytochrome P450 2D6 (Homo sapiens, UniProt P10635); assay: Inhibition of human recombinant CYP2D6; format: ADME; method in brief: as §1
Cytochrome P450 2D6, sequence (P10635 whole entry): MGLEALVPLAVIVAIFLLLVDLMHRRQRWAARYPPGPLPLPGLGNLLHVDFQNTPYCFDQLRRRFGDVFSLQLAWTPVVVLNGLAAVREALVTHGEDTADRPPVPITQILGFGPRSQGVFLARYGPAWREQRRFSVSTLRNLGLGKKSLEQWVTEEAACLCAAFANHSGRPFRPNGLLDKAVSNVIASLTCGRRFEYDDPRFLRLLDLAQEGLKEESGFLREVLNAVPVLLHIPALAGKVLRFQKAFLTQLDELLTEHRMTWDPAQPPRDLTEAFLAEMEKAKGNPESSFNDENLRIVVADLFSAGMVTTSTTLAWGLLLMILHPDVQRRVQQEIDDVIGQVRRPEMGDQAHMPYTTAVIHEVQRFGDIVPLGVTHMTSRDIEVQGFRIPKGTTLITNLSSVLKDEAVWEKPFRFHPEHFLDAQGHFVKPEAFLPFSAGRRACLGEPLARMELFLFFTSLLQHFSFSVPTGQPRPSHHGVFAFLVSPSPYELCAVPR

[7] = Oral bioavailability in monkey; format: ADME, organism-based, Macaca mulatta; conditions: rhesus monkey, in vivo; method in brief: as §2
Plasmodium falciparum [8] = assay: Antimalarial activity against chloroquine-resistant Plasmodium falciparum K1 in human erythrocytes after 48 hrs by [3H]hypoxanthine uptake; format: functional, organism-based; method in brief: as §4
Heme [9] = assay: Binding affinity to heme in DMSO assessed as equilibrium constant by UV-visible spectrophotometry; design: scale not given here
Method in brief: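 Haem titrations were run in buffered 40% DMSO so that haem stays monomeric and aggregation and μ-oxo dimer formation are minimised. Binding data were fitted mathematically to two alternative binding-process models to pick the best fit.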

Rhesus monkey = assay: Toxicity in monkey assessed as increase in QTc interval; format: organism-based, Macaca mulatta; conditions: in vivo
Method in brief: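 Repeat-dose toxicity studies in monkeys, with QTc intervals and ECG rhythm monitored.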

Plasmodium yoelii [10] = assay: Antimalarial activity as reduced parasitaemia against Plasmodium yoelii 17X infected CD1 mice (Mus musculus) after 4 days; format: functional; conditions: 96 h
Plasmodium yoelii [11] = assay: Antimalarial activity as ED100 in peripheral blood against Plasmodium yoelii 17X infected CD1 mice (Mus musculus) after 4 days; format: functional
Heme [12] = assay: Binding affinity to heme in 12 mM SDS surfactant assessed as equilibrium constant by UV-visible spectrophotometry
[13] = biological target: Voltage-gated inwardly rectifying potassium channel KCNH2 (Homo sapiens, UniProt Q12809); assay: Inhibition of human cloned ERG
Voltage-gated inwardly rectifying potassium channel KCNH2, sequence (Q12809 whole entry): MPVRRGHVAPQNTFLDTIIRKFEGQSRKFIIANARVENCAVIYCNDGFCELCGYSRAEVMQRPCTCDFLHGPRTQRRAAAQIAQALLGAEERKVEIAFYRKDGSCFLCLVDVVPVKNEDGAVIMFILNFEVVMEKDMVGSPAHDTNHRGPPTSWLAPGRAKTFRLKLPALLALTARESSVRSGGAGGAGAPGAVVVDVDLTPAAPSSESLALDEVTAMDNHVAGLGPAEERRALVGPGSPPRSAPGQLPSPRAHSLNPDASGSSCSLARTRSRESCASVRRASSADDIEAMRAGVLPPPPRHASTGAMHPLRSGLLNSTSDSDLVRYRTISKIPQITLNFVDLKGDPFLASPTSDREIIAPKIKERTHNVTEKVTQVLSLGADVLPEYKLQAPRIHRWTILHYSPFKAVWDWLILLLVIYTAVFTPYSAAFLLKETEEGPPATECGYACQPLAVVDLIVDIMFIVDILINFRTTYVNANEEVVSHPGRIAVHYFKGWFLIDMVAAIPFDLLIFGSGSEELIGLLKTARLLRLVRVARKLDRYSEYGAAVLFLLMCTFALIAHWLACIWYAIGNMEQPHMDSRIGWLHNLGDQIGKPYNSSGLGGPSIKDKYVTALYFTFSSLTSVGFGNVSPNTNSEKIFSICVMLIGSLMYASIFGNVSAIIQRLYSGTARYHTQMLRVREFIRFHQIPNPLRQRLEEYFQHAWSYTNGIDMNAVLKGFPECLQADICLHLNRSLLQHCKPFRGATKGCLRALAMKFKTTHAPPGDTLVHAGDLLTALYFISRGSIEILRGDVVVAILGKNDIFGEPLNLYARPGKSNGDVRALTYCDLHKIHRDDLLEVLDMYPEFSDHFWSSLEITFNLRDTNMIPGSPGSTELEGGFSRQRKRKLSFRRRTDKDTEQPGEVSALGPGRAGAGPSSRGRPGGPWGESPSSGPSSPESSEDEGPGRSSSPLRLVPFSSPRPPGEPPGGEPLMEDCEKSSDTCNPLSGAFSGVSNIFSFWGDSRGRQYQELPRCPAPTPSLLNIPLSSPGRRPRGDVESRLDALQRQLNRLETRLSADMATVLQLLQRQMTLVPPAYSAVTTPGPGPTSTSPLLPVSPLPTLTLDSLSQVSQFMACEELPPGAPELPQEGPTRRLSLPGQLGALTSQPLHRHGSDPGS

Mus musculus = organism: Mus musculus; assay: Protein binding in mouse; format: ADME, organism-based; conditions: in vivo
Method in brief: (§5)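 Protein binding and blood-cell association were assessed in vitro in plasma or whole blood from preclinical species and humans.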

Homo sapiens = organism: Homo sapiens; assay: Protein binding in human; format: ADME, organism-based; conditions: in vivo; method in brief: as §5
Plasmodium yoelii [14] = assay: Antimalarial activity as reduced parasitaemia at day 4 against Plasmodium yoelii 17X infected CD1 mice (Mus musculus) at 40 mg/kg; format: functional, organism-based; design: dose 40 mg/kg; method in brief: as §3

CCNCc1ccc(Nc2ccnc3cc(Cl)ccc23)cc1O [DESETHYL ISOQUINE]
IC50 (Cytochrome P450 1A2): 8 µM | clearance [1]: 12 mL/min/kg | IC50 (Cytochrome P450 3A4 [2]): ≥ 55 µM | ED50 (Plasmodium berghei): 5.3 mg/kg | ED90 (Plasmodium berghei): 7.3 mg/kg | IC50 (Plasmodium falciparum [3]): 0.0142 µM | IC50 (Cytochrome P450 2C8): 23 µM | IC50 (Cytochrome P450 2C9): > 100 µM | IC50 (Cytochrome P450 3A4 [4]): > 100 µM | IC50 (Cytochrome P450 2C19): 62 µM | clearance [5]: 49 mL/min/kg | IC50 (Plasmodium falciparum [6]): 0.0092 µM | IC50 (Cytochrome P450 2D6): 3.4 µM | bioavailability [7]: 40% | IC50 (Plasmodium falciparum [8]): 0.0176 µM

OC(c1cc(C(F)(F)F)nc2c(C(F)(F)F)cccc12)C1CCCCN1 (configuration not stated)
Activity (Heme [9]): 3.84

CCCCN(CCCC)CCC(O)c1cc2c(Cl)cc(Cl)cc2c2cc(C(F)(F)F)ccc12 (configuration not stated) [HALOFANTRINE]
Activity (Rhesus monkey): Toxic

CCN(CC)Cc1cc(Nc2ccnc3cc(Cl)ccc23)ccc1O.Cl
ED50 (Plasmodium berghei): 2.1 mg/kg | ED90 (Plasmodium berghei): 3.2 mg/kg | ED50 (Plasmodium yoelii [10]): 2.6 mg/kg | ED90 (Plasmodium yoelii [10]): 3.7 mg/kg | IC50 (Plasmodium falciparum [3]): 0.0096 µM | Activity (Heme [9]): 4.4 | IC50 (Plasmodium falciparum [6]): 0.0112 µM | Activity (Plasmodium yoelii [11]): >40 mg/kg | IC50 (Plasmodium falciparum [8]): 0.0155 µM

c1ccncc1
Activity (Heme [12]): 2.24

CCNCc1cc(Nc2ccnc3cc(Cl)ccc23)ccc1O [DESETHYL AMODIAQUINE]
IC50 [13]: 9.5 µM | Activity (Mus musculus): 74% | IC50 (Cytochrome P450 3A4 [2]): > 100 µM | Activity (Homo sapiens): 86% | Activity (Plasmodium yoelii [14]): inactive
